Active and inactive are the calls of the source.
Key:
Type in all cases: cell-based
[1] = target: T1, Toll-like receptor 8 (Homo sapiens) (UniProt Q9NR97); assay: Agonist activity at TLR8 in human PBMC assessed as induction of myeloid dendritic cell maturation by measuring MHC-1 level at 0.1 uM after 6 hrs by flow cytometry
T1 sequence (whole entry): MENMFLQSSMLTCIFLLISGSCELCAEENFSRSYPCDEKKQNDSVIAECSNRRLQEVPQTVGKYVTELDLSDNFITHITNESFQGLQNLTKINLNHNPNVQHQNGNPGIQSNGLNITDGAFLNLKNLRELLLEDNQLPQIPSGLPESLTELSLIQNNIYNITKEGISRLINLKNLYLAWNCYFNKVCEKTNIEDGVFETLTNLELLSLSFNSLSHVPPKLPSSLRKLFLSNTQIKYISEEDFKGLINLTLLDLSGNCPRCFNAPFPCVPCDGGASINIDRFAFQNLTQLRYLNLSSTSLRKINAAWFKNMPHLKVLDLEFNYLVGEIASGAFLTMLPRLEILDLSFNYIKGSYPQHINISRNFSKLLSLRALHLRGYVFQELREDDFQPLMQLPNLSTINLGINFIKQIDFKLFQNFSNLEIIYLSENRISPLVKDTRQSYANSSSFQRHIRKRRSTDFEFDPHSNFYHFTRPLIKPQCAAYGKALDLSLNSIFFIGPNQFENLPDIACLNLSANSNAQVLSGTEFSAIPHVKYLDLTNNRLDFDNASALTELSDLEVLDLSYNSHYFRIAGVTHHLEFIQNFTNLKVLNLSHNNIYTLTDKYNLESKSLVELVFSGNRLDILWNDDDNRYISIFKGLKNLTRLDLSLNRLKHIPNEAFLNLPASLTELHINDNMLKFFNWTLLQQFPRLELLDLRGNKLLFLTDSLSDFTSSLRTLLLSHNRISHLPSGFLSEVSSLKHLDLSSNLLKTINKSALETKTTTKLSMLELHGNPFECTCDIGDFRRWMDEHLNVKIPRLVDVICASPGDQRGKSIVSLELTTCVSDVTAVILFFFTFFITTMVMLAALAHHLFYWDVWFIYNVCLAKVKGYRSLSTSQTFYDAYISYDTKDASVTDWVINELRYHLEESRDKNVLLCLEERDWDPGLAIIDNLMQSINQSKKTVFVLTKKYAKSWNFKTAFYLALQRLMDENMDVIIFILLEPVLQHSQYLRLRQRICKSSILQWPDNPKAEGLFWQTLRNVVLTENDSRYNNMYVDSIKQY
Procedure, shortened: (§1)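 hPBMCs stimulated 6 h at a single 0.1 μM dose; HLA-DR, MHC-I, CD80 and CD86 on mDCs and pDCs measured by flow cytometry, expressed as fold change versus unstimulated cells. Mean ± SD of three independent experiments in three different donors.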

[2] = target: T2, Toll-like receptor 7 (Homo sapiens) (UniProt Q9NYK1); assay: Agonist activity at TLR7 in human PBMC assessed as induction of plasmacytoid dendritic cell maturation by measuring MHC-1 level at 0.1 uM after 6 hrs by flow cytometry; procedure, shortened: as §1
T2 sequence (whole entry): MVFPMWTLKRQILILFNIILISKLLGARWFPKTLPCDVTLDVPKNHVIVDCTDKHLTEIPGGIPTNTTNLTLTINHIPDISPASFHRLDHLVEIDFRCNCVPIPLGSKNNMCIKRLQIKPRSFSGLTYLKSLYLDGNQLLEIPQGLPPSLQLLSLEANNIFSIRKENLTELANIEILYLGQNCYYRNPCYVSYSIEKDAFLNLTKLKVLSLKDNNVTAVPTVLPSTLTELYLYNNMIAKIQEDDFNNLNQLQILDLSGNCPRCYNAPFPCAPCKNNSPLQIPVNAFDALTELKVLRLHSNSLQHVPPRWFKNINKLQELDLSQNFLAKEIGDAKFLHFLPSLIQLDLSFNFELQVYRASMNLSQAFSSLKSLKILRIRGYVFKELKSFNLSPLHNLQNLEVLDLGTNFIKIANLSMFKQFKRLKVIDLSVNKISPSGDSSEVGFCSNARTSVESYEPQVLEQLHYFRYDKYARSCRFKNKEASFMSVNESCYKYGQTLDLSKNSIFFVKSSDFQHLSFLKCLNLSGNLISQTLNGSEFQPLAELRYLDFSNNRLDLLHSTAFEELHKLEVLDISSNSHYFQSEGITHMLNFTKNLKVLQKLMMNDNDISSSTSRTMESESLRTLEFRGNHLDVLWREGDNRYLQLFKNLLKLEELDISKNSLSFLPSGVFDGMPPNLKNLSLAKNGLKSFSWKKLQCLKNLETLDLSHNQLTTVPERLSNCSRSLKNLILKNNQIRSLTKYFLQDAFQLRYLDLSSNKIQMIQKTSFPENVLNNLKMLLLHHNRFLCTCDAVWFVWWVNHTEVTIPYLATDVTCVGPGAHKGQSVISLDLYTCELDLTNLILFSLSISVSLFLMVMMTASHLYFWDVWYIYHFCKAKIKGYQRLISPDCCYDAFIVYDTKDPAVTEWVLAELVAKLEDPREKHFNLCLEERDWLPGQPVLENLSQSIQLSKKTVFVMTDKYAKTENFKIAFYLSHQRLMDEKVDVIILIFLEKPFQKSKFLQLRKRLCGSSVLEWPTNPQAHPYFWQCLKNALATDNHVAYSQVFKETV

[3] = target: Toll-like receptor 3 (Homo sapiens) (UniProt O15455); assay: Agonist activity at human TLR3 expressed in HEK293 cells by SEAP reporter gene assay

Measured: Activity

Toll-like receptor 3 (Homo sapiens), sequence (O15455 whole entry): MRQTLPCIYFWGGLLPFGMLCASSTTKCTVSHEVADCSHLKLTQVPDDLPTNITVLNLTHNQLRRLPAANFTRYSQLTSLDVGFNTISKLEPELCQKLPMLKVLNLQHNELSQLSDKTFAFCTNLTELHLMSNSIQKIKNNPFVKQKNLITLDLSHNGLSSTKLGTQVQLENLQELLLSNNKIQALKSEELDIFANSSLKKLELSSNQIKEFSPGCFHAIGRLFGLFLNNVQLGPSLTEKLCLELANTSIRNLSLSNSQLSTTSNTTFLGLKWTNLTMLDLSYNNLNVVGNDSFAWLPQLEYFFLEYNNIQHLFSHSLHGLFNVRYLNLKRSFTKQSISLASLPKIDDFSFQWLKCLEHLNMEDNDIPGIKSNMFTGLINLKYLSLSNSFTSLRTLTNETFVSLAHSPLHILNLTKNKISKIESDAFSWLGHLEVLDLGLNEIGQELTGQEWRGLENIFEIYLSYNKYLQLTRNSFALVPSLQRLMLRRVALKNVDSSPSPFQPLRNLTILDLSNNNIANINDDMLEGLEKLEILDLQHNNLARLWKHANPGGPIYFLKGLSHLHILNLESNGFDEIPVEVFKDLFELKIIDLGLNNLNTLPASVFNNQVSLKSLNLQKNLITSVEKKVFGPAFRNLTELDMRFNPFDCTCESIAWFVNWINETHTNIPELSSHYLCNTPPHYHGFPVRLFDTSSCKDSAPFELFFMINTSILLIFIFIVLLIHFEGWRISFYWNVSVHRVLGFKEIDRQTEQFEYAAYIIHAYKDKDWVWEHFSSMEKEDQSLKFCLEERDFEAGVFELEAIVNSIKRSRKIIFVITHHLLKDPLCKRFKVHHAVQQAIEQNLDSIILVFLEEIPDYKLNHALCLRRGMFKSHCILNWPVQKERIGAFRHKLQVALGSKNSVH

Nc1nc(OCCCCO)nc2c1[nH]c(=O)n2CC1CCNCC1
inactive: [1] | [2] | [3]
